Reference: ChEMBL document CHEMBL2157922, “Synthesis and antifungal activity of diverse C-2 pyridinyl and pyridinylvinyl substituted quinolines” (2012)
≈ marks a conversion by molar mass, not a printed value.

Legend:
[1] = test system: Candida albicans; test: Antifungal activity against Candida albicans ATCC 10231 at 31.2 ug/ml after 24 hrs; type: functional; details: ATCC 10231, 24 h
Summary of the method: (§1)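 C. albicans was grown in 96-well RPMI-1640 broth microdilution with compound wells diluted from DMSO stocks. Growth wells with matched DMSO and sterility wells were included. After 24 h at 30 °C in a moist, dark chamber, OD405 was read. % inhibition = 100 − (CTW − SCW)/(GCW − SCW) OD, done in duplicate.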

[2] = test system: Saccharomyces cerevisiae; test: Antifungal activity against Saccharomyces cerevisiae ATCC 9763 after 48 hrs by broth microdilution technique; type: functional; details: ATCC 9763, 48 h
Summary of the method: (§2)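 Yeasts were tested by CLSI broth microdilution in RPMI-1640 buffered to pH 7.0 with MOPS, with compound from 250 down to 0.98 in DMSO stocks. Trays were held at 30 °C in a moist, dark chamber. MIC100, the lowest concentration giving total visual inhibition against the growth control, was read by eye at 48 h.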

[3] = test system: Candida albicans; test: Antifungal activity against Candida albicans ATCC 10231 after 48 hrs by broth microdilution technique; type: functional; details: ATCC 10231, 48 h; summary of the method: as §2
[4] = test system: Candida albicans; test: Antifungal activity against Candida albicans CCC 126 after 48 hrs by broth microdilution technique; type: functional; details: CCC 126, 48 h
[5] = test system: Cryptococcus neoformans; test: Antifungal activity against Cryptococcus neoformans IM 983040 after 48 hrs by broth microdilution technique; type: functional; details: IM 983040, 48 h
Summary of the method: (§3)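 C. neoformans was tested by 96-well RPMI-1640 microdilution, with DMSO-matched growth and sterility control wells. Plates were incubated 48 h at 30 °C in a moist, dark chamber and read at OD405. % inhibition = 100 − (CTW − SCW)/(GCW − SCW), in duplicate. For the clinical isolates, MIC80 and MIC50 are the lowest concentrations giving 80% and 50% inhibition.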

[6] = test system: Aspergillus flavus; test: Antifungal activity against Aspergillus flavus ATCC 9170 after 48 hrs by broth microdilution technique; type: functional; details: ATCC 9170, 48 h
Summary of the method: (§4)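 Moulds and dermatophytes were run by CLSI broth microdilution in MOPS-buffered RPMI-1640 at pH 7.0. Aspergillus was incubated at 30 °C and dermatophytes at 28–30 °C, in a moist, dark chamber. MIC100, the lowest concentration with no visible growth, was read visually at a time set by growth of the control fungus.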

[7] = test system: Cryptococcus neoformans; test: Antifungal activity against Cryptococcus neoformans ATCC 32264 at 31.2 ug/ml after 48 hrs; type: functional; details: ATCC 32264, 48 h; summary of the method: as §3
[8] = test system: Candida albicans; test: Antifungal activity against Candida albicans CCC 125 after 48 hrs by broth microdilution technique; type: functional; details: CCC 125, 48 h
[9] = test system: Cryptococcus neoformans; test: Antifungal activity against Cryptococcus neoformans IM 972724 after 48 hrs by broth microdilution technique; type: functional; details: IM 972724, 48 h; summary of the method: as §3
[10] = test system: Trichophyton mentagrophytes; test: Antifungal activity against Trichophyton mentagrophytes ATCC 9972 after 48 hrs by broth microdilution technique; type: functional; details: ATCC 9972, 48 h; summary of the method: as §4
[11] = test system: Candida albicans; test: Antifungal activity against Candida albicans ATCC 10231 at 7.8 ug/ml after 24 hrs; type: functional; details: ATCC 10231, 24 h; summary of the method: as §1
[12] = test system: Cryptococcus neoformans; test: Antifungal activity against Cryptococcus neoformans IM 00319 after 48 hrs by broth microdilution technique; type: functional; details: IM 00319, 48 h; summary of the method: as §3
[13] = test system: Cryptococcus neoformans; test: Antifungal activity against Cryptococcus neoformans IM 042074 after 48 hrs by broth microdilution technique; type: functional; details: IM 042074, 48 h; summary of the method: as §3
[14] = test system: Candida albicans; test: Antifungal activity against Candida albicans CCC 128 after 48 hrs by broth microdilution technique; type: functional; details: CCC 128, 48 h
[15] = test system: Candida albicans; test: Antifungal activity against Candida albicans CCC 127 after 48 hrs by broth microdilution technique; type: functional; details: CCC 127, 48 h
[16] = test system: Nannizzia gypsea; test: Antifungal activity against Microsporum gypseum CCC 115 after 48 hrs by broth microdilution technique; type: functional; details: CCC 115, 48 h; summary of the method: as §4
[17] = test system: Cryptococcus neoformans; test: Antifungal activity against Cryptococcus neoformans IM 983036 after 48 hrs by broth microdilution technique; type: functional; details: IM 983036, 48 h; summary of the method: as §3
[18] = test system: Aspergillus niger; test: Antifungal activity against Aspergillus niger ATCC 9029 after 48 hrs by broth microdilution technique; type: functional; details: ATCC 9029, 48 h; summary of the method: as §4
[19] = test system: Candida albicans; test: Antifungal activity against Candida albicans CCC 130 after 48 hrs by broth microdilution technique; type: functional; details: CCC 130, 48 h
[20] = test system: Candida parapsilosis; test: Antifungal activity against Candida parapsilosis CCC 124 after 48 hrs by broth microdilution technique; type: functional; details: Lodderomyces parapsilosis, CCC 124, 48 h
[21] = test system: Candida albicans; test: Antifungal activity against Candida albicans CCC 129 after 48 hrs by broth microdilution technique; type: functional; details: CCC 129, 48 h
[22] = test system: Cryptococcus neoformans; test: Antifungal activity against Cryptococcus neoformans ATCC 32264 after 48 hrs by broth microdilution technique; type: functional; details: ATCC 32264, 48 h; summary of the method: as §2
[23] = test system: Nakaseomyces glabratus; test: Antifungal activity against Candida glabrata CCC 115 after 48 hrs by broth microdilution technique; type: functional; details: CCC 115, 48 h
[24] = test system: Candida tropicalis; test: Antifungal activity against Candida tropicalis CCC 131 after 48 hrs by broth microdilution technique; type: functional; details: CCC 131, 48 h
[25] = test system: Pichia kudriavzevii; test: Antifungal activity against Candida krusei CCC 117 after 48 hrs by broth microdilution technique; type: functional; details: CCC 117, 48 h
[26] = test system: Candida albicans; test: Antifungal activity against Candida albicans CCC 130 after 24 hrs by broth microdilution technique; details: CCC 130, 24 h
[27] = test system: Cryptococcus neoformans; test: Antifungal activity against Cryptococcus neoformans IM 972751 after 48 hrs by broth microdilution technique; type: functional; details: IM 972751, 48 h; summary of the method: as §3
[28] = test system: Aspergillus fumigatus; test: Antifungal activity against Aspergillus fumigatus ATCC 26934 after 48 hrs by broth microdilution technique; type: functional; details: ATCC 26934, 48 h; summary of the method: as §4
[29] = test system: Trichophyton rubrum; test: Antifungal activity against Trichophyton rubrum CCC 113 after 48 hrs by broth microdilution technique; type: functional; details: CCC 113, 48 h
[30] = test system: Candida albicans; test: Antifungal activity against Candida albicans ATCC 10231 at 15.6 ug/ml after 24 hrs; type: functional; details: ATCC 10231, 24 h; summary of the method: as §1

MIC [2]: 62 µg/mL (≈ 267 µM) | MIC [3]: 62 µg/mL (≈ 267 µM) | MIC50 [3]: 7.8 µg/mL (≈ 33.6 µM) | MIC80 [3]: 15.6 µg/mL (≈ 67.2 µM) | MIC50 [4]: 15.6 µg/mL (≈ 67.2 µM) | MIC80 [4]: 31.2 µg/mL (≈ 134 µM) | MIC50 [5]: 7.8 µg/mL (≈ 33.6 µM) | MIC80 [5]: 31.2 µg/mL (≈ 134 µM) | MIC [6]: 125 µg/mL (≈ 538 µM) | MIC50 [8]: 7.8 µg/mL (≈ 33.6 µM) | MIC80 [8]: 15.6 µg/mL (≈ 67.2 µM) | MIC50 [9]: 7.8 µg/mL (≈ 33.6 µM) | MIC80 [9]: 31.2 µg/mL (≈ 134 µM) | MIC [10]: 31 µg/mL (≈ 133 µM) | MIC50 [12]: 7.8 µg/mL (≈ 33.6 µM) | MIC80 [12]: 31.2 µg/mL (≈ 134 µM) | MIC50 [13]: 3.9 µg/mL (≈ 16.8 µM) | MIC80 [13]: 31.2 µg/mL (≈ 134 µM) | MIC50 [14]: 7.8 µg/mL (≈ 33.6 µM) | MIC80 [14]: 15.6 µg/mL (≈ 67.2 µM) | MIC50 [15]: 15.6 µg/mL (≈ 67.2 µM) | MIC80 [15]: 15.6 µg/mL (≈ 67.2 µM) | MIC [16]: 31 µg/mL (≈ 133 µM) | MIC50 [17]: 7.8 µg/mL (≈ 33.6 µM) | MIC80 [17]: 31.2 µg/mL (≈ 134 µM) | MIC [18]: 125 µg/mL (≈ 538 µM) | MIC80 [19]: 15.6 µg/mL (≈ 67.2 µM) | MIC50 [20]: 7.8 µg/mL (≈ 33.6 µM) | MIC80 [20]: 31.2 µg/mL (≈ 134 µM) | MIC50 [21]: 15.6 µg/mL (≈ 67.2 µM) | MIC80 [21]: 31.2 µg/mL (≈ 134 µM) | MIC [22]: 62 µg/mL (≈ 267 µM) | MIC50 [22]: 15.6 µg/mL (≈ 67.2 µM) | MIC80 [22]: 31.2 µg/mL (≈ 134 µM) | MIC50 [23]: 31.2 µg/mL (≈ 134 µM) | MIC80 [23]: 62.5 µg/mL (≈ 269 µM) | MIC50 [24]: 31.2 µg/mL (≈ 134 µM) | MIC80 [24]: 62.5 µg/mL (≈ 269 µM) | MIC50 [25]: 15.6 µg/mL (≈ 67.2 µM) | MIC80 [25]: 31.2 µg/mL (≈ 134 µM) | MIC50 [26]: 7.8 µg/mL (≈ 33.6 µM) | MIC50 [27]: 3.9 µg/mL (≈ 16.8 µM) | MIC80 [27]: 31.2 µg/mL (≈ 134 µM) | MIC [28]: 125 µg/mL (≈ 538 µM) | MIC [29]: 31 µg/mL (≈ 133 µM)
SMILES: C(=C\c1ccc2ccccc2n1)/c1ccncc1
inhibition at 31.2 µg/mL [1]: 80% | MFC [2]: 250 µg/mL (≈ 1080 µM) | MFC [3]: 250 µg/mL (≈ 1080 µM) | MFC [6]: 250 µg/mL (≈ 1080 µM) | inhibition at 31.2 µg/mL [7]: 80% | MFC [10]: 125 µg/mL (≈ 538 µM) | inhibition at 7.8 µg/mL [11]: 50% | MFC [16]: 125 µg/mL (≈ 538 µM) | MFC [18]: > 250 µg/mL | MFC [22]: 125 µg/mL (≈ 538 µM) | MFC [28]: 250 µg/mL (≈ 1080 µM) | MFC [29]: 125 µg/mL (≈ 538 µM) | inhibition at 15.6 µg/mL [30]: 80%
